Tests used:
[1] = target: Dual specificity mitogen-activated protein kinase kinase 4 (Mus musculus) (UniProt P47809); test: Residual activity at mouse MKK4 at 10 uM in presence of 10 uM ATP relative to control
In short: (§1)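 Single-concentration counter-screen across a panel of 80 Ser/Thr and Tyr protein kinases. Compound was tested at 10 µM with ATP at 10 µM. Activity remaining in each kinase is expressed relative to control.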

[2] = target: Dual specificity mitogen-activated protein kinase kinase 6 (Homo sapiens) (UniProt P52564); test: Residual activity at human MKK6 at 10 uM in presence of 10 uM ATP relative to control; in short: as §1
Chain of Dual specificity mitogen-activated protein kinase kinase 6 (Homo sapiens) (P52564 whole entry): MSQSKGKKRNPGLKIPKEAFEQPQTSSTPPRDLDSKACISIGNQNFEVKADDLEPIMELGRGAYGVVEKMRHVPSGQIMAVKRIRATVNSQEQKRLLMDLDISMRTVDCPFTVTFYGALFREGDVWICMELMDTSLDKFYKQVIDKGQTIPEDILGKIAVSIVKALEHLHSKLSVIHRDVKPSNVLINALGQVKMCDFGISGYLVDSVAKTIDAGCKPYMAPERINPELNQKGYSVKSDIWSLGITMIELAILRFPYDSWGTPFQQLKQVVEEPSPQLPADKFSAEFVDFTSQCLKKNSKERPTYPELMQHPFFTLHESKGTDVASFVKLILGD

[3] = target: Ribosomal protein S6 kinase alpha-5 (Homo sapiens) (UniProt O75582); test: Residual activity at human MSK1 at 10 uM in presence of 10 uM ATP relative to control; in short: as §1
[4] = target: Ribosomal protein S6 kinase beta-1 (Homo sapiens) (UniProt P23443); test: Residual activity at human p70S6K at 10 uM in presence of 10 uM ATP relative to control; in short: as §1
[5] = target: Platelet-derived growth factor receptor alpha (Homo sapiens) (UniProt P16234); test: Residual activity at human PDGFRalpha at 10 uM in presence of 10 uM ATP relative to control; in short: as §1
[6] = target: Protein kinase C beta type (Homo sapiens) (UniProt P05771); test: Residual activity at human PKCbeta2 at 10 uM in presence of 10 uM ATP relative to control; in short: as §1
[7] = target: Protein kinase C eta type (Homo sapiens) (UniProt P24723); test: Residual activity at human PKCeta at 10 uM in presence of 10 uM ATP relative to control; in short: as §1
Chain of Protein kinase C eta type (Homo sapiens) (P24723 whole entry): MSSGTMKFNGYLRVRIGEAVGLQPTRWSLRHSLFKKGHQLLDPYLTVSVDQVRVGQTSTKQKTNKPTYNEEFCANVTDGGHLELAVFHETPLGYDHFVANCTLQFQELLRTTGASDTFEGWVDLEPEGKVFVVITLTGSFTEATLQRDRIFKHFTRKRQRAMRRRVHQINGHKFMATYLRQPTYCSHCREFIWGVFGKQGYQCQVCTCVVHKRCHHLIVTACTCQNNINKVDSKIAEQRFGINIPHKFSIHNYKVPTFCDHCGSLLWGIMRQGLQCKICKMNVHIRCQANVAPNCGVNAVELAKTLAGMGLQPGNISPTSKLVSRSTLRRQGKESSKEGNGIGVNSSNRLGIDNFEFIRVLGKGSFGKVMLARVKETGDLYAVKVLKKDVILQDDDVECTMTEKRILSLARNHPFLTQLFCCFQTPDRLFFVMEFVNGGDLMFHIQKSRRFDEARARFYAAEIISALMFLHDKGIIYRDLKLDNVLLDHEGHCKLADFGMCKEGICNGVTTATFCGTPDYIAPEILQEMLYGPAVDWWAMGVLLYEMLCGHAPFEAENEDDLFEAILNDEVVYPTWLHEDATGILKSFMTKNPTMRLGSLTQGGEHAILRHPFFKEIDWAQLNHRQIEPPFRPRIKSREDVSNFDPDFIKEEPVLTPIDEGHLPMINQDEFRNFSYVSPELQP

[8] = target: Serine/threonine-protein kinase Chk2 (Homo sapiens) (UniProt O96017); test: Residual activity at human Chk2 at 10 uM in presence of 10 uM ATP relative to control
In short: (§2)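 Panel of Ser/Thr and Tyr protein kinases, each tested with 10 µM compound in the presence of 10 µM ATP; activity expressed relative to control.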

[9] = target: Fibroblast growth factor receptor 3 (Homo sapiens) (UniProt P22607); test: Residual activity at human FGFR3 at 10 uM in presence of 10 uM ATP relative to control; in short: as §2
[10] = target: Receptor-type tyrosine-protein kinase FLT3 (Homo sapiens) (UniProt P36888); test: Residual activity at human Flt3 at 10 uM in presence of 10 uM ATP relative to control; in short: as §2
[11] = target: Tyrosine-protein kinase Fyn (Homo sapiens) (UniProt P06241); test: Residual activity at human FYN at 10 uM in presence of 10 uM ATP relative to control; in short: as §2
[12] = target: Glycogen synthase kinase-3 alpha (Homo sapiens) (UniProt P49840); test: Residual activity at human GSK3alpha at 10 uM in presence of 10 uM ATP relative to control; in short: as §2
Chain of Glycogen synthase kinase-3 alpha (Homo sapiens) (P49840 2-483 limits assumed): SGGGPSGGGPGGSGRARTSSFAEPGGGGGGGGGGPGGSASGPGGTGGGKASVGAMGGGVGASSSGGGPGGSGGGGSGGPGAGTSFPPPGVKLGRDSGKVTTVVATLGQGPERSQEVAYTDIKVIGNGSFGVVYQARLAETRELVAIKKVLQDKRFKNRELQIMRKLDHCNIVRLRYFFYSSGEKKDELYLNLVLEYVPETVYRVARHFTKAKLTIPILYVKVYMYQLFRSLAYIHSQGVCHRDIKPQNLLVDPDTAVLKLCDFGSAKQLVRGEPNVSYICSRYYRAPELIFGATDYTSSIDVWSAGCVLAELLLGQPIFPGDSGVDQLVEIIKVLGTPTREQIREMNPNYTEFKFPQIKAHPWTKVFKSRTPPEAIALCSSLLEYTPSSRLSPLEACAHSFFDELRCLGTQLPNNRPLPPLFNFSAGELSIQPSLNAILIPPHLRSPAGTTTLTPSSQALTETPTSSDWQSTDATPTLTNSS

[13] = target: Glycogen synthase kinase-3 beta (Homo sapiens) (UniProt P49841); test: Residual activity at human GSK3-beta at 10 uM in presence of 10 uM ATP relative to control; in short: as §2
Chain of Glycogen synthase kinase-3 beta (Homo sapiens) (P49841 whole entry, looked up): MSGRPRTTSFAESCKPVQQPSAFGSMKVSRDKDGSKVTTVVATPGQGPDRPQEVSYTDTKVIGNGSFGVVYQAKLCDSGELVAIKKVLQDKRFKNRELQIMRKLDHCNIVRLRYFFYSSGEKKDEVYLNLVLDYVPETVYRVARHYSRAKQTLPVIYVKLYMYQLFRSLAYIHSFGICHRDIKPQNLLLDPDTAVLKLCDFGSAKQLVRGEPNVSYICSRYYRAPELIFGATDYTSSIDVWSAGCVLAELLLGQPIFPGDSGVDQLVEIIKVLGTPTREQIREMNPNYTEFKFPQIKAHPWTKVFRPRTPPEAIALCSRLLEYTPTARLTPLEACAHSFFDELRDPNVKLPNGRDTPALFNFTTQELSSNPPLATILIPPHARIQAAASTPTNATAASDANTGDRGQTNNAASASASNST

[14] = target: Mitogen-activated protein kinase 8 (Homo sapiens) (UniProt P45983); test: Residual activity at human JNK1alpha1 at 10 uM in presence of 10 uM ATP relative to control; in short: as §1
[15] = target: Tyrosine-protein kinase Lck (Homo sapiens) (UniProt P06239); test: Residual activity at human Lck at 10 uM in presence of 10 uM ATP relative to control; in short: as §1
Chain of Tyrosine-protein kinase Lck (Homo sapiens) (P06239 2-509 limits assumed): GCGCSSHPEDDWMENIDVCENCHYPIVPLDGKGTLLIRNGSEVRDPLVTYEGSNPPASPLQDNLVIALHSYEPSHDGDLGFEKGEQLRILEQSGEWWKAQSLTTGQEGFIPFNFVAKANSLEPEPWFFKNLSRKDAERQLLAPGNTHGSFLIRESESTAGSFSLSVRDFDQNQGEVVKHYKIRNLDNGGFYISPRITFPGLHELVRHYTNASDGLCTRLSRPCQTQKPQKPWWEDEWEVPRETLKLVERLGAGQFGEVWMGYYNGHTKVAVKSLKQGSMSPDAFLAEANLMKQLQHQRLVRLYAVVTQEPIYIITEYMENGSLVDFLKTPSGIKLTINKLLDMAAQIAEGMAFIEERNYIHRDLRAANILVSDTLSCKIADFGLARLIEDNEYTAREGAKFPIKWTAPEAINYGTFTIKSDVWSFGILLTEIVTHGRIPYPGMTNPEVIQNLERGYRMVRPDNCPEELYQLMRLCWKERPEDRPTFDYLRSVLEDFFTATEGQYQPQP

[16] = target: Tyrosine-protein kinase Lyn (Homo sapiens) (UniProt P07948); test: Residual activity at human Lyn at 10 uM in presence of 10 uM ATP relative to control; in short: as §1
[17] = target: MAP kinase-activated protein kinase 2 (Homo sapiens) (UniProt P49137); test: Residual activity at human MAPKAPK2 at 10 uM in presence of 10 uM ATP relative to control; in short: as §1
Chain of MAP kinase-activated protein kinase 2 (Homo sapiens) (P49137 whole entry, looked up): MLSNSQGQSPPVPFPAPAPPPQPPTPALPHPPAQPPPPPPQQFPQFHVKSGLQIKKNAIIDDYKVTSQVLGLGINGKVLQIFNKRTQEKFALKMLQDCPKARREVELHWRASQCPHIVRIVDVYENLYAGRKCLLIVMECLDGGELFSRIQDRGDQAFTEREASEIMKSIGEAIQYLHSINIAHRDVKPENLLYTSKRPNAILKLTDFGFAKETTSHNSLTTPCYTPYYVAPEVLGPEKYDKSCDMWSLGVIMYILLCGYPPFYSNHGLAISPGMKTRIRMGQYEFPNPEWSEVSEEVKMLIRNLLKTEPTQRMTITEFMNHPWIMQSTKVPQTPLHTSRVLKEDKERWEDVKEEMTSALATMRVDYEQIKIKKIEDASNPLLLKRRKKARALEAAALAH

[18] = target: Protein kinase C iota type (Homo sapiens) (UniProt P41743); test: Residual activity at human PKCiota at 10 uM in presence of 10 uM ATP relative to control; in short: as §1
[19] = target: MAP kinase-activated protein kinase 5 (Homo sapiens) (UniProt Q8IW41); test: Residual activity at human PRAK at 10 uM in presence of 10 uM ATP relative to control; in short: as §1
[20] = target: Serine/threonine-protein kinase N2 (Homo sapiens) (UniProt Q16513); test: Residual activity at human PRK2 at 10 uM in presence of 10 uM ATP relative to control; in short: as §1
[21] = target: Ribosomal protein S6 kinase alpha-1 (Homo sapiens) (UniProt Q15418); test: Residual activity at human Rsk1 at 10 uM in presence of 10 uM ATP relative to control; in short: as §1
Chain of Ribosomal protein S6 kinase alpha-1 (Homo sapiens) (Q15418 whole entry): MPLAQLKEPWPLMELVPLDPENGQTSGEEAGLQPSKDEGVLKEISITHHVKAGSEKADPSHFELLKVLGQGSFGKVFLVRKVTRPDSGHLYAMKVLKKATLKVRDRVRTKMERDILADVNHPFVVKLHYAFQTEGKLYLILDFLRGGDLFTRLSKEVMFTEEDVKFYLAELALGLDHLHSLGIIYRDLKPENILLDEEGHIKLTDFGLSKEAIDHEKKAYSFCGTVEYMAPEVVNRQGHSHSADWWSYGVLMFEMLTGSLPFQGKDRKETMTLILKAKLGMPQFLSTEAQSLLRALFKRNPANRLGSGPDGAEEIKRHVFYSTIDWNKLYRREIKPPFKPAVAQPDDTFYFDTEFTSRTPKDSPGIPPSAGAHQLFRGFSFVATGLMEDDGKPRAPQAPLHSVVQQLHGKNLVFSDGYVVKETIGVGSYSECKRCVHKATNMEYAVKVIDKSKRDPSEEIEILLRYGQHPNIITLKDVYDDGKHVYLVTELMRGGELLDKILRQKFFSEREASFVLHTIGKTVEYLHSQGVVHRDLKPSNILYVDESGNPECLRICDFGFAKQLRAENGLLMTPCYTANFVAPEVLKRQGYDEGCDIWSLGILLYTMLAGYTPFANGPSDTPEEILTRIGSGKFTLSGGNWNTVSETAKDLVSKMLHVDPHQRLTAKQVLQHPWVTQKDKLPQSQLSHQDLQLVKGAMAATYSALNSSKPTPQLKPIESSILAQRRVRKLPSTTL

[22] = target: Ribosomal protein S6 kinase alpha-2 (Homo sapiens) (UniProt Q15349); test: Residual activity at human Rsk2 at 10 uM in presence of 10 uM ATP relative to control; in short: as §1
[23] = target: Mitogen-activated protein kinase 12 (Homo sapiens) (UniProt P53778); test: Residual activity at human SAPK3 at 10 uM in presence of 10 uM ATP relative to control; in short: as §1
Chain of Mitogen-activated protein kinase 12 (Homo sapiens) (P53778 whole entry): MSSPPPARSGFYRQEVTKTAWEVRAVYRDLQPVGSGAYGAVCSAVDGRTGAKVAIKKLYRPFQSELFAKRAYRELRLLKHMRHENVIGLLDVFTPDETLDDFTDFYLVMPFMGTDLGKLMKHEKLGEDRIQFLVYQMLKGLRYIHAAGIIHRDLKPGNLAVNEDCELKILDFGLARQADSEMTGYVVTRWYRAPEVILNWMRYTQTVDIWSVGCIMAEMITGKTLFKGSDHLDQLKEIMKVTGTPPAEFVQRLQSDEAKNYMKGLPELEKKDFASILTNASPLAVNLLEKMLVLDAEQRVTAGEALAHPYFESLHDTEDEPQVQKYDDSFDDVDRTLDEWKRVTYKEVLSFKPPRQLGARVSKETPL

[24] = target: Serine/threonine-protein kinase Sgk1 (Homo sapiens) (UniProt O00141); test: Residual activity at human SGK at 10 uM in presence of 10 uM ATP relative to control; in short: as §1
[25] = target: Tyrosine-protein kinase ZAP-70 (Homo sapiens) (UniProt P43403); test: Residual activity at human ZAP70 at 10 uM in presence of 10 uM ATP relative to control; in short: as §1
Chain of Tyrosine-protein kinase ZAP-70 (Homo sapiens) (P43403 whole entry): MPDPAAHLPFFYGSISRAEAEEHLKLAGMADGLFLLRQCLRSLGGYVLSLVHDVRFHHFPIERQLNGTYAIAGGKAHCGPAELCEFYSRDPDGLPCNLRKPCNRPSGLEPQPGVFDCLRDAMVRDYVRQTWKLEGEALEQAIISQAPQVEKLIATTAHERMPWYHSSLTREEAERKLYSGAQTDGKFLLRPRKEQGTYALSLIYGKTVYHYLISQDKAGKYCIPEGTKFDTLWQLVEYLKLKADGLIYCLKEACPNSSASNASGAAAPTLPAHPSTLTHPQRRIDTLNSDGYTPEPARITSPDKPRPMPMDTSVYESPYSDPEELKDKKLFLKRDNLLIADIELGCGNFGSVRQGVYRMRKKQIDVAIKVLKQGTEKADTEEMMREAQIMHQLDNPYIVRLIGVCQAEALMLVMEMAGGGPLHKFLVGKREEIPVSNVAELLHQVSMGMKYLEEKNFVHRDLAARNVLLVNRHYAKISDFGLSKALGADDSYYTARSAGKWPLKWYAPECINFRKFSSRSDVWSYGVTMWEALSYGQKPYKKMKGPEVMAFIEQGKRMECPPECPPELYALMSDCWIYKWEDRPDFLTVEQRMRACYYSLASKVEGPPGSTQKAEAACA

[26] = system: THP-1; test: Inhibition of MCP1-induced chemotaxis of THP1 cells; format: functional, cell-based; settings: Homo sapiens
[27] = Cmax in rat at 10 mg/kg, iv; format: ADME, organism-based; set-up: dose 10 mg/kg, route intravenous; settings: in vivo
In short: (§3)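 Rats given a single 10 mg/kg dose, intravenously or orally. The compound was given as its potassium salt, prepared with KOH in THF/water, for the in vivo work.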

[28] = Cmax in rat at 10 mg/kg, po; format: ADME, organism-based; set-up: dose 10 mg/kg, route oral; settings: in vivo; in short: as §3
[29] = system: Rattus norvegicus; test: Half life in rat at 10 mg/kg, iv; format: ADME, organism-based; set-up: dose 10 mg/kg, route intravenous; settings: in vivo; in short: as §3
[30] = target: Phosphatidylinositol 4,5-bisphosphate 3-kinase catalytic subunit alpha isoform (Homo sapiens, UniProt P42336); test: Inhibition of human PI3Kalpha
[31] = target: Aurora kinase A (Homo sapiens) (UniProt O14965); test: Residual activity at human Aurora A at 10 uM in presence of 10 uM ATP relative to control; in short: as §2
[32] = target: Cyclin-dependent kinase 1/cyclin B1 (Homo sapiens) (UniProt P06493+P14635); test: Residual activity at human CDK1/CyclinB at 10 uM in presence of 10 uM ATP relative to control; format: protein-complex assay; in short: as §2
[33] = target: Cyclin-dependent kinase 2/cyclin E (Homo sapiens) (UniProt P24864+P24941+O96020); test: Residual activity at human CDK2/CyclinE at 10 uM in presence of 10 uM ATP relative to control; format: protein-complex assay; in short: as §2
[34] = system: THP-1; test: Inhibition of CSF-1-induced PKB/Akt phosphorylation in THP1 cells; settings: Homo sapiens

Chain of Dual specificity mitogen-activated protein kinase kinase 4 (Mus musculus) (P47809 whole entry): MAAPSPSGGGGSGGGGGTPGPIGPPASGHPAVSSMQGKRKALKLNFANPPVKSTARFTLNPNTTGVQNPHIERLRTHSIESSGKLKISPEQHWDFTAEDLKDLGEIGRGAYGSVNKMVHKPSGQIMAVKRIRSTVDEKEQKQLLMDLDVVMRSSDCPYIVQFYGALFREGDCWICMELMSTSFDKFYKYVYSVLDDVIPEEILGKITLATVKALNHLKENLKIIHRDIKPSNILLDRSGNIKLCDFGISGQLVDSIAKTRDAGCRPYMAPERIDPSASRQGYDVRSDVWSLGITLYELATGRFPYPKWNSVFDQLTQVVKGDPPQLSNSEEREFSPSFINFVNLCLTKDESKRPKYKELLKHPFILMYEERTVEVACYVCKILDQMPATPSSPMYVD

**Q.** For `O=C1NC(=O)/C(=C/c2ccc(-c3ccc(F)cc3O)o2)S1`, which Activity [1] is on record?
**A.** 85%

**Q.** What about the Activity [2] of the same compound?
**A.** 105%

**Q.** What about the Activity [3] of the same compound?
**A.** 72%

**Q.** And the Activity [4]?
**A.** 190%

**Q.** What about the Activity [5] of the same compound?
**A.** 85%

**Q.** What about the Activity [6] of the same compound?
**A.** 98%

**Q.** And the Activity [7]?
**A.** 91%

**Q.** And the Activity [8]?
**A.** 82%

**Q.** What about the Activity [9] of the same compound?
**A.** 121%

**Q.** And the Activity [10]?
**A.** 93%

**Q.** And the Activity [11]?
**A.** 91%

**Q.** What about the Activity [12] of the same compound?
**A.** 66%

**Q.** And the Activity [13]?
**A.** 84%

**Q.** And the Activity [14]?
**A.** 97%

**Q.** And the Activity [15]?
**A.** 104%

**Q.** And the Activity [16]?
**A.** 101%

**Q.** And the Activity [17]?
**A.** 117%

**Q.** What about the Activity [18] of the same compound?
**A.** 84%

**Q.** And the Activity [19]?
**A.** 95%

**Q.** What about the Activity [20] of the same compound?
**A.** 95%

**Q.** And the Activity [21]?
**A.** 104%

**Q.** And the Activity [22]?
**A.** 86%

**Q.** What about the Activity [23] of the same compound?
**A.** 93%

**Q.** What about the Activity [24] of the same compound?
**A.** 98%

**Q.** What about the Activity [25] of the same compound?
**A.** 159%

**Q.** What about the IC50 [26] of the same compound?
**A.** 53 µM

**Q.** What about the Cmax [27] of the same compound?
**A.** 11400 ng/mL

**Q.** And the Cmax [28]?
**A.** 309 ng/mL

**Q.** And the T1/2 [29]?
**A.** 39 min

**Q.** And the IC50 [30]?
**A.** 0.94 µM

**Q.** What about the Activity [31] of the same compound?
**A.** 85%

**Q.** What about the Activity [32] of the same compound?
**A.** 80%

**Q.** And the Activity [33]?
**A.** 93%

**Q.** What about the IC50 [34] of the same compound?
**A.** 4.73 µM
